Screens (PubChem BioAssay)
CHRM1 antagonist: human M1 muscarinic receptor antagonists, primary screen, CHO-K1 cells, Fluo-8 calcium fluorescence, 1536-well. inhibition, % at 3 µM. 1.3% of 360,000 active. Muscarinic acetylcholine receptor M1 (Homo sapiens), P11229. CHO-K1 hM1, ACh EC80 antagonist;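 active = percent inhibition above its own plate's cutoff, namely the mean of that plate's compound wells plus 3 SD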;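 also: peak over basal fluorescence ratio during 140 s after agonist addition; 0% = ACh EC80 plus DMSO and 100% = DMSO alone without agonist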
CHRM1 agonist: human M1 muscarinic receptor agonists, primary screen, Fluo-8 calcium fluorescence, CHO-K1 cells, HTS. CHO-K1 hM1, agonist mode; 0% DMSO, 100% acetylcholine EC100. activation, % at 3 µM. 0.33% of 360,000 active;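 active = activation above the run's mean compound activation plus 3 SD, cut at about 16% in these data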;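 also: peak over basal fluorescence ratio within a 140 s kinetic read after compound addition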
TAAR1 antagonist: human TAAR1 antagonists, primary screen, Fluo-8 calcium fluorescence, CHO RD-HGA16 cells. antagonist. inhibition, % at 3 µM. Trace amine-associated receptor 1 (Homo sapiens), Q96RJ0. 1.5% of 360,000 active;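 active = inhibition above a per-plate cutoff, the mean inhibition of test compounds on that plate plus 3 SD, cut at about 49% in these data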;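 also: 0% = DMSO plus EC80 beta-PEA response and 100% = DMSO alone without agonist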
Target sequence (Q96RJ0 whole entry, looked up): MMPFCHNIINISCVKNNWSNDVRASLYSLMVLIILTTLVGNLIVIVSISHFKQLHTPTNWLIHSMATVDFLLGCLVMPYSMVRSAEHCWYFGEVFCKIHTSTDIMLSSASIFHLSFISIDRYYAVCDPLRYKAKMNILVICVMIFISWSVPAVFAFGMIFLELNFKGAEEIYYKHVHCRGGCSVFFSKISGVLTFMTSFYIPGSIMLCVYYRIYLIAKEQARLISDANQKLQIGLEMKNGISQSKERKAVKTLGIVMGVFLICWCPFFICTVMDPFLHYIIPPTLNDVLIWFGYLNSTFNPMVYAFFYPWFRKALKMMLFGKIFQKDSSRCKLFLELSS
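Test system – hTAAR1-expressing CHO RD-HGA16 cells, Gα16-coupled · Also added – β-PEA at EC80 concentration, post-compound challenge · Compound – 3 µM, single point · Incubation – dye loading 75 min at 37 °C, then 30 min room temperature · Measured by – Fluo-8 intracellular calcium dye fluorescence, real-time kinetic reads · Benchmarks – vehicle and agonist controls · Replicates – singlicate, one well per test compound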
TAAR1 ag: human TAAR1 agonists, primary screen, Fluo-8 calcium fluorescence, CHO RD-HGA16 cells | Trace amine-associated receptor 1 (Homo sapiens), Q96RJ0 | vehicle wells 0%, saturating PEA agonist 100% | activation, % at 3 µM | 0.99% of 360,000 active;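 active = activation above the mean activation of all test compounds in the run plus 3 SD, cut at about 38% in these data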
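Test system: RD-HGA16 (CHO) cells co-expressing Gα16 and hTAAR1; dosing: one-point dosing at 3 µM (nominal); timing: 17-24 h seeding, 75 min 37 °C dye, 30 min RT; signal: kinetic Fluo-8 calcium fluorescence; read-out basis: % activation relative to PEA EC100 response; controls: DMSO and PEA EC100; replicates: n 1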
M1 PAM: human M1 muscarinic receptor positive allosteric modulators, primary screen, CHO-K1 cells, Fluo-8 calcium fluorescence, 1536-well. CHO-K1 hM1, ACh EC20; 0% = ACh EC20, 100% = maximal ACh. activation, % at 3 µM. Muscarinic acetylcholine receptor M1 (Homo sapiens), P11229. 0.088% of 360,000 active; in the data active = activation above about 19%, passing the limit was not always enough
TAAR1 nonsel count: nonselective antagonists in TAAR1 counter-screen cells, counter-screen for hTAAR1 antagonist project, cell-based, fluorescence, calcium; shares compounds with TAAR1 antagonist; counterscreen cell line, antagonist mode; inhibition, % at 3 µM; 77% of 2,400 active; in the data active = inhibition above about 22%;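 also: CHO-Ga16 host cells stimulated with ATP at an EC80 level; 0% = agonist EC80 plus vehicle and 100% = vehicle without agonist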
TAAR1 ant conf: human TAAR1 antagonists, retest of hits, confirmation, cell-based, fluorescence; TAAR1-expressing cells, fluorescence antagonist read-out; shares compounds with TAAR1 antagonist; 40% of 2,400 active; AID 651785, 2012; inhibition, % at 3 µM; in the data active = inhibition above about 49%;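 also: CHO-Ga16 host cells challenged with agonist PEA near its EC80; 0% = agonist at EC80 plus vehicle and 100% = vehicle with no agonist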
Ga16 ag counter: calcium activation in Ga16-expressing cells, counter-screen for TAAR1 antagonist project, cell-based, fluorescence | shares compounds with TAAR1 antagonist | agonist counterscreen | activation, % at 3 µM | 18% of 2,400 active; in the data active = activation above about 12%;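 also: 0% = vehicle wells and 100% = saturating stimulus response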
TAAR1 ag count: TAAR1 activation by candidate antagonists – cell-based, fluorescence, counter-screen for TAAR1 antagonist project; hTAAR1 cell line, agonist mode; 2% of 2,400 active; activation, % at 3 µM; AID 651955, 2012; shares compounds with TAAR1 antagonist; in the data active = activation above about 37%;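 also: CHO cells stably expressing TAAR1 with calcium dye readout; 0% = DMSO vehicle and 100% = full agonist response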
* = called active by the depositor; . = no result shown. Hits are enriched below; roughly 3.4% of the tested compounds scored in any of these assays.

SMILES | CHRM1 antagonist | CHRM1 agonist | TAAR1 antagonist | TAAR1 ag | M1 PAM | TAAR1 nonsel count | TAAR1 ant conf | Ga16 ag counter | TAAR1 ag count
CC(=O)Nc1ccc(Nc2c3c4c(cccc4n(C)c2=O)C(=O)c2ccccc2-3)cc1 | 0.2 | -3.5 | 5.7 | 6.7 | 2.4 | . | . | . | .
COc1ccccc1N1CCN(C(=O)c2ccc(-c3nc4ccccc4s3)o2)CC1 | 18.1 | -3.9 | 54.3* | 1.5 | -8.1 | 22.0* | 35.1 | 3.3 | -1.2
CC1(C)CC(=O)C=C(C2CC2)C1=O | . | . | -20.4 | 5.7 | . | . | . | . | .
CCC1C(C#N)=C(SCC(N)=O)NC2=C1C(=O)CC(C)(C)C2 (stereo unspecified) | -7.2 | -3.0 | -24.7 | 0.1 | 6.2 | . | . | . | .
O=C(C[C@H]1CC[C@@H](NS(=O)(=O)c2ccccc2)[C@@H](CO)O1)NCc1ccc(Cl)c(Cl)c1 | . | . | -11.2 | 3.0 | . | . | . | . | .
COc1ccc(N(C)S(=O)(=O)c2cccc(C(=O)Nc3ccc(OC)nc3)c2)cc1 | . | . | 62.0* | 17.9 | . | 31.0* | 43.1 | 10.6 | 5.6
CCn1c(SCC(=O)N2CCc3ccccc32)nnc1-c1c[nH]c2ccccc12 | 1.6 | -1.0 | 54.7* | 10.8 | -2.1 | 16.2 | 34.1 | 6.2 | 8.4
O=C1N[C@@H](c2ccccc2)COC(=O)[C@H](Cc2ccc(F)cc2)CC/C=C/C[C@H]1CC(=O)N(CCO)Cc1ccccc1 | 7.7 | -2.2 | 60.6* | 15.3 | -5.3 | 32.2* | 47.4 | 13.4* | 12.8
COc1ccc(CNC(=O)[C@@H](Cc2ccccc2)NC(=O)[C@H]2O[C@@H](n3ccc(=O)[nH]c3=O)[C@H](O)[C@@H]2O)cc1 | . | . | -0.8 | 1.7 | . | . | . | . | .
COc1cccc(NC(=O)CSC2=NN3CCCC(=O)N=C3S2)c1 | -0.5 | 4.3 | 104.1* | 3.2 | 9.2 | 1.5 | 6.0 | 4.7 | 4.6
O=C(Nc1ccccc1)N1c2ccccc2SC1c1ccco1 (stereo unspecified) | . | . | -24.1 | 1.6 | . | . | . | . | .
CC(C)(O)c1cc2ccc(C#CCCN3C(=O)c4ccccc4C3=O)cc2c(=O)o1 | -5.3 | 1.6 | 62.4* | 15.0 | 12.3 | 25.9* | 54.9* | 8.7 | 3.4
FC(F)(F)c1ccc(-c2cccc3c2C2CC3CCN2Cc2ccc3c(c2)OCO3)cc1 (stereo unspecified) | -2.2 | -5.8 | -46.9 | 0.6 | -0.3 | . | . | . | .
CC(=O)c1c(C)[nH]c(C(=O)OCC(=O)Nc2ccc(Cl)c(S(=O)(=O)N(C)C)c2)c1C | 10.8 | -0.2 | 67.8* | 12.1 | -10.6 | 27.7* | 47.8 | 12.1* | 11.1
Cc1cc(N2CCN(C(=O)OC(C)(C)C)C[C@H]2C)ccc1Br | . | . | -13.9 | 1.2 | . | . | . | . | .
COc1ccc(Cc2nnc(SCc3nc4ccccc4c(=O)[nH]3)n2C)cc1 | 1.3 | 1.9 | -15.2 | 10.0 | -0.5 | . | . | . | .
CCOC(=O)Cn1cc(Cn2c3ccccc3c(=O)n2C(C)C)nn1 | -26.0 | -2.1 | 2.5 | -0.3 | 0.5 | . | . | . | .
C[C@H]1[C@@H](c2ccccc2)Oc2ccc(Cl)cc2S(=O)(=O)N1Cc1ccc(Cl)cc1 | . | . | -32.7 | 0.3 | . | . | . | . | .
CCOC(=O)C1CCN(C(=O)COc2ccc(S(=O)(=O)N3CCOCC3)cc2)CC1 | -8.5 | -1.8 | -4.1 | 1.9 | 6.7 | . | . | . | .
COc1cccc(/C=N/Nc2nnc3c(n2)[nH]c2ccccc23)c1OC | 0.3 | -2.4 | 60.8* | 11.8 | -8.7 | 17.2 | 21.5 | 5.9 | 3.5
C[C@H]1CN(c2ccc(N3CCNC[C@@H]3C)cc2C#N)CCN1Cc1ccccc1 | . | . | -11.2 | 10.7 | . | . | . | . | .
COC(=O)c1cccc(S(=O)(=O)N(Cc2ccco2)Cc2cc3cc(OC)ccc3[nH]c2=O)c1 | 6.6 | 0.3 | 58.4* | 19.0 | -0.7 | 24.3* | 58.5* | 10.0 | 28.0
O=C(NCCCN1CCOCC1)c1ccccc1N1C(=O)[C@@H]2Cc3c([nH]c4ccccc34)C(c3cccc(Cl)c3)N2C1=O (stereo partly specified) | 14.0 | -6.2 | 71.4* | 18.5 | -7.2 | 47.4* | 70.2* | 22.5* | 27.2
CC1(C(=O)NCCc2c[nH]c3ccccc23)CCN1CC1CCCCC1 (stereo unspecified) | -8.7 | 0.0 | -19.8 | 0.8 | 6.9 | . | . | . | .
CNC(=O)c1ccsc1NC(=O)C1CCCN1S(=O)(=O)c1cccs1 (stereo unspecified) | 11.8 | -4.8 | -34.7 | 13.2 | -0.5 | . | . | . | .
CCCCOCC1CN(CCCC)S(=O)(=O)c2c(cccc2N(C)S(=O)(=O)c2ccc(C)cc2)O1 (stereo unspecified) | . | . | 3.3 | -0.5 | . | . | . | . | .
Cc1noc(C)c1CSCC(=O)Nc1nc(-c2ccc(F)c(F)c2)cs1 | 34.8* | -1.5 | 81.5* | 9.8 | -16.3 | 49.2* | 58.0* | 9.4 | 4.1
Cc1cc(=O)oc2c3c(cc(OCC(=O)NCc4ccccc4)c12)OC(C)(C)CC3 | 6.3 | -9.8 | 68.0* | 2.7 | -18.4 | 24.1* | 33.5 | 2.3 | 0.5
CCOCCCNC(=O)CCCn1nc(C)n2c(cc3sccc32)c1=O | 3.1 | -1.6 | -16.4 | 0.8 | -2.4 | . | . | . | .
